Results taken from ChEMBL document CHEMBL1144030, “Synthesis of a potent and selective (18)F-labeled delta-opioid receptor antagonist derived from the Dmt-Tic pharmacophore for positron emission tomography imaging” (J Med Chem, 2008).
Square brackets hold non-standard residues; d marks the D form. Peptide text beside a SMILES is read from it. * marks the point of attachment. Dmt = Cc1cc(O)cc(C)c1C[C@H](N)C(=O)O; Tic = O=C(O)[C@@H]1Cc2ccccc2CN1; Cbz = O=C(OCc1ccccc1)*

Key:
[1] = target: Mu-type opioid receptor (Cavia porcellus, UniProt P97266); experiment: Agonist activity at mu opioid receptor in Hartley guinea pig assessed as inhibition of electrically evoked-contraction; assay type: functional
Summary of the method: (§1)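 Isolated tissue: single mouse vas deferens (delta) or myenteric plexus longitudinal muscle strips, 2–3 cm, from small intestine of male Hartley guinea pigs (mu), in organ baths with balanced salt solution, pH 7.5. Inhibition of electrically evoked contraction; IC50 (nM) from dose-response curves, mean ± SE of five or six separate assays.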

[2] = organism: Rattus norvegicus; experiment: Ratio of Ki for mu opioid receptor to delta opioid receptor in Sprague-Dawley rat brain P2 synaptosomal membrane
Summary of the method: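 Ratio of Ki values from rat brain P2 synaptosome competition binding (2.5 h, 23 °C, equilibrium; filtration on polyethylenimine-treated GFC filters). Ki by Cheng-Prusoff from duplicate assays at five to eight doses, 3–5 independent preparations.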

[3] = target: T1, Delta-type opioid receptor (Mus musculus, UniProt P32300); experiment: Antagonist activity at delta opioid receptor in electrically stimulated-mouse vas deferens; assay type: functional, tissue-based; conditions: read-out: pA2 (converted)
Summary of the method: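 Mouse vas deferens in organ bath with physiological salt buffer, pH 7.5, electrically stimulated. Antagonism measured against the delta agonist deltorphin-II and expressed as pA2 derived by Schild plot.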

[4] = target: Mu-type opioid receptor (Rattus norvegicus, UniProt P33535); experiment: Displacement of [3H]DAMGO from mu opioid receptor in Sprague-Dawley rat brain P2 synaptosomal membrane
Summary of the method: (§2)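 Competition binding on rat brain P2 synaptosomes, preincubated to strip endogenous opioids and stored at −80 °C in buffered 20% glycerol. Equilibrium 2.5 h at 23 °C. Separation on GFC filters presoaked in 0.1% polyethylenimine, washed three times with ice-cold buffered BSA. Duplicates, five to eight doses, 3–5 independent membrane preparations; Ki by Cheng-Prusoff, mean ± SE.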

[5] = target: Delta-type opioid receptor (Rattus norvegicus, UniProt P33533); experiment: Displacement of [3H]deltorphin2 from delta opioid receptor in Sprague-Dawley rat brain P2 synaptosomal membrane; summary of the method: as §2
[6] = target: T1, Delta-type opioid receptor; experiment: Agonist activity at delta opioid receptor in mouse vas deferens assessed as inhibition of electrically evoked-contraction; assay type: functional, tissue-based; summary of the method: as §1

T1 sequence (P32300 whole entry): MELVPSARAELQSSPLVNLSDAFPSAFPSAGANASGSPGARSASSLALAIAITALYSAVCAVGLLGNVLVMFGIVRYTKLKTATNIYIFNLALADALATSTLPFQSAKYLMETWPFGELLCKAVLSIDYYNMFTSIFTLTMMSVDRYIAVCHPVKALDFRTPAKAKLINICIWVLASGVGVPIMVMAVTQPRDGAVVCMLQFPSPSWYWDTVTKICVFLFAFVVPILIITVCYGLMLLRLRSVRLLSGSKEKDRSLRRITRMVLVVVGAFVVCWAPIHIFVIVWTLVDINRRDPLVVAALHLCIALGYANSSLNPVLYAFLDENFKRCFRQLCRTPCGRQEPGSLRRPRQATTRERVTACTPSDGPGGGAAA
Mu-type opioid receptor (Cavia porcellus, UniProt P97266), sequence (P97266 whole entry): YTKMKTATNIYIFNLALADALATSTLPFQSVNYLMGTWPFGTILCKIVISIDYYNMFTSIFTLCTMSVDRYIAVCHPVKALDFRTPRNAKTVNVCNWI
Mu-type opioid receptor (Rattus norvegicus, UniProt P33535), sequence (P33535 whole entry): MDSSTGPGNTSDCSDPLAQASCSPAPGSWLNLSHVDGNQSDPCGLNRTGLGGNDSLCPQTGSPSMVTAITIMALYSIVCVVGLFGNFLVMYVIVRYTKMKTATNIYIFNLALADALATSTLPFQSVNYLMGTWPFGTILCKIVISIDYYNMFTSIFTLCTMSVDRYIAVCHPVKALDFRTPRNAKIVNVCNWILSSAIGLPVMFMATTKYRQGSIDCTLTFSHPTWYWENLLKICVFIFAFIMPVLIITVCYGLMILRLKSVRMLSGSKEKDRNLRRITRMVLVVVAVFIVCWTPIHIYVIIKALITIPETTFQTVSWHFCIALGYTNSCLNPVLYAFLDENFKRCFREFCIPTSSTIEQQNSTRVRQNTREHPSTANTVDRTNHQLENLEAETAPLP
Delta-type opioid receptor (Rattus norvegicus, UniProt P33533), sequence (P33533 whole entry): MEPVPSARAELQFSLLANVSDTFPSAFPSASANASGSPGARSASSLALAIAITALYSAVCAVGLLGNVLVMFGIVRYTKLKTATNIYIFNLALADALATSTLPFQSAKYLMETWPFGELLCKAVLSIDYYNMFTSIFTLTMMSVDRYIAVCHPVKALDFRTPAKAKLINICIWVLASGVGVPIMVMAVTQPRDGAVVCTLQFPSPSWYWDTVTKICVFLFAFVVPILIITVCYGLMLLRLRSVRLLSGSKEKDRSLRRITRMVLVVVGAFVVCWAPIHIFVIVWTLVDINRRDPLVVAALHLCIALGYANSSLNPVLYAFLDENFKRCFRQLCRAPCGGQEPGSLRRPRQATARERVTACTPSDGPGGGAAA

| SMILES | IC50 [1] [nM] | Ratio Ki [2] | Kb [3] [nM] | Ki [4] [nM] | Ki [5] [nM] | IC50 [6] [nM] |
| --- | --- | --- | --- | --- | --- | --- |
| Cc1cc(O)cc(C)c1C[C@H](N)C(=O)N1Cc2ccccc2C[C@@H]1C(=O)NCCCC[C@H](NC(=O)c1ccc(F)cc1)C(=O)O | 1920 | 240 | 5.62 | 41.2 | 0.172 | – |
| Cc1cc(O)cc(C)c1C[C@H](N)C(=O)N1Cc2ccccc2C[C@H]1C(=O)N[C@@H](Cc1ccccc1)C(=O)N[C@@H](CCCCNC(=O)OCc1ccccc1)C(=O)O (H-[Dmt][Tic]FK(Cbz)-OH) | > 10000 | – | – | 2.75 | 0.019 | – |
| Cc1cc(O)cc(O)c1C[C@H](N)C(=O)N1Cc2ccccc2C[C@@H]1C(=O)N[C@@H](Cc1ccccc1)C(=O)N[C@@H](CCCCNC(=O)OCc1ccccc1)C(=O)O | – | 145 | – | – | – | – |
| Cc1cc(O)cc(C)c1C[C@H](N)C(=O)N1Cc2ccccc2C[C@@H]1C(=O)N[C@@H](Cc1ccccc1)C(=O)N[C@@H](CCCCNC(=O)c1ccc(F)cc1)C(=O)O | – | 53 | – | – | – | – |
| Cc1cc(O)cc(C)c1C[C@H](N)C(=O)N1Cc2ccccc2C[C@H]1C(=O)N[C@@H](Cc1ccccc1)C(=O)N[C@@H](CCCCNC(=O)c1ccc(F)cc1)C(=O)O | 50.6 | – | 0.355 | 13.2 | 0.248 | 5180 |
